Measured values published in ChEMBL document CHEMBL1126298, “New triazine derivatives as potent modulators of multidrug resistance” (1992).

Legend:
DC3F/AD [1] = assay: Increase in adriamycin uptake in modulator-treated cells relative to untreated cells at a concentration of 10 uM; type: functional, Cricetulus griseus
In short: (§1)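 DC-3F/AD or KB-A1 cells (5 × 10⁶/mL) were incubated at 37 °C for 5 h with 50 μM adriamycin plus modulator (2.5–10 μM range). ADR fluorescence of 10 000 cells was read by flow cytometry at 4 °C with 488 nm argon-laser excitation. The value is the increase in mean fluorescence of treated cells over untreated cells.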

DC3F/AD [2] = assay: Percent of cell viability remaining after incubating the cells with the modulator alone a concentration of 5 uM; type: functional, Cricetulus griseus
In short: (§2)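 Cells were grown with modulator alone for 4 days under the same conditions as the chemosensitivity assay, and read by MTT. Viability = (absorbance with modulator/absorbance of control cells) × 100. "tox" marks viability below 25%.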

DC3F/AD [3] = assay: In vitro activity in DC-3F/AD cell line(Ratio of IC50(actinomycin D alone) / IC50(actinomycin D + modulator) at a concentration of 5 uM
DC3F/AD [4] = assay: In vitro activity in DC-3F/AD cell line Ratio of IC50(actinomycin D alone) / IC50(actinomycin D + modulator) at a concentration of 10 uM
DC3F/AD [5] = assay: Increase in adriamycin uptake in modulator-treated cells relative to untreated cells at a concentration of 5 uM; type: functional, Cricetulus griseus; in short: as §1
DC3F/AD [6] = assay: Percent of cell viability remaining after incubating with a 10 uM concentration; type: functional, Cricetulus griseus; in short: as §2
KB [7] = assay: In vitro activity in KB-A1 cell line activity expressed as fold reversion (Ratio of IC50(adriamycin alone) / IC50(adriamycin + modulator) at a concentration of 5 uM; type: functional, Homo sapiens
In short: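 Human epidermoid KB-A1 cells (Pgp-overexpressing) were grown in RPMI 1640 with 10% FCS and 10 mM HEPES (pH 7.4). They were exposed for 4 days to adriamycin (nine graded concentrations, in triplicate) with or without 5 μM modulator. IC50 was read by the MTT assay. Fold reversion = IC50(ADR alone)/IC50(ADR + modulator).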

KB [8] = assay: Increase in adriamycin uptake in modulator-treated cells relative to untreated KB-A1 cells at a concentration of 5 uM; type: functional, Homo sapiens; in short: as §1
KB [9] = assay: Percent of cell viability remaining after incubating the cells with the modulator alone; type: functional, Homo sapiens; design: concentration or dose not given beside the values; in short: as §2

| SMILES | Increase (DC3F/AD [1]) | Viability (DC3F/AD [2]) | Fold reversion (DC3F/AD [3]) | Fold reversion (DC3F/AD [4]) | Increase (DC3F/AD [5]) | Viability (DC3F/AD [6]) | Fold reversion (KB [7]) | Increase (KB [8]) | Viability (KB [9]) |
| --- | --- | --- | --- | --- | --- | --- | --- | --- | --- |
| C=CCNc1nc(NCC=C)nc(N2CCC(N(C)CC(c3ccccc3)c3ccccc3)CC2)n1 | 27.9 | 88% | 354 | 1418 | 20.6 | 85% | – | – | – |
| C=CCNc1nc(NCC=C)nc(N2CCN(CCCC(c3ccc(F)cc3)c3ccc(F)cc3)CC2)n1 | – | 50% | 171 | <25 | – | – | – | – | – |
| C=CCNc1nc(NCC=C)nc(NCC(O)CN2CCC(NCC3c4ccccc4CCc4ccccc43)CC2)n1 (stereo not drawn) | 12.6 | 98% | 1 | – | 10.5 | – | <25 | 5.5 | – |
| C=CCNc1nc(NCC=C)nc(N2CCN(CCC(c3ccccc3)c3ccccc3)CC2)n1 | 1.2 | 72% | 42 | 598 | 0 | 64% | – | – | – |
| C=CCNc1nc(NCC=C)nc(N2CCC(NCC3c4ccccc4CS(=O)(=O)c4ccccc43)CC2)n1 (stereo not drawn) | – | 90% | 27 | 2536 | – | 94% | – | – | – |
| C=CCNc1cc(N2CCC(NCC(c3ccccc3)c3ccccc3)CC2)nc(NCC=C)n1 | 16.3 | 67% | 472 | <25 | 15.1 | – | – | – | – |
| C=CCNc1nc(NCC=C)nc(N2CCC(NC(c3ccc(F)cc3)c3ccc(F)cc3)CC2)n1 | 25.1 | 76% | 388 | 1212 | 16 | 56% | – | – | – |
| C=CCNc1nc(NCC=C)nc(N2CCC(NCC(c3ccccc3)(c3ccccc3)c3ccccc3)CC2)n1 | – | 59% | 57 | <25 | – | – | – | – | – |
| C/C=C/CNc1nc(NC/C=C/C)nc(N2CCC(NC(c3ccc(F)cc3)c3ccc(F)cc3)CC2)n1.Cl.Cl | – | 82% | 146 | 339 | – | 43% | – | – | – |
| C=CCNc1cc(N2CCC(NC(c3ccc(F)cc3)c3ccc(F)cc3)CC2)nc(NCC=C)n1.Cl.Cl | – | 49% | 1174 | <25 | – | – | – | – | – |
| C=CCNc1nc(NCCC)nc(N2CCC(NC(c3ccc(F)cc3)c3ccc(F)cc3)CC2)n1.Cl.Cl | 25.5 | – | – | 2220 | 19.8 | 47% | – | – | – |
| C=CCNc1nc(NCC=C)nc(N2CCC(SCCC(c3ccccc3)c3ccccc3)CC2)n1 | 19.7 | 85% | 41 | 248 | 8 | 79% | – | – | – |
| C=CCNc1nc(NCC=C)nc(N2CCC(NC(c3ccccc3)c3ccc(F)cc3)CC2)n1.Cl (stereo not drawn) | 19.4 | 72% | 732 | 1796 | 10.5 | 54% | – | – | – |
| C=CCNc1nc(NCC=C)nc(N2CCC(OC(c3ccc(F)cc3)c3ccc(F)cc3)CC2)n1.Cl | 16.1 | 70% | 290 | 969 | 11.4 | 56% | – | – | – |
| C=CCNc1nc(NCCC)nc(N2CCC(NCCC(c3ccccc3)c3ccccc3)CC2)n1 | 27.2 | – | <25 | <25 | 17.9 | – | – | – | – |
| C=CCNc1nc(NCC=C)nc(N2CCC(SC(c3ccccc3)c3ccccc3)CC2)n1 | 28.3 | 90% | 380 | 1202 | – | 76% | – | – | – |
| C=CCNc1nc(NCC=C)nc(N2CCN(C(c3ccc(Cl)cc3)c3ccc(Cl)cc3)CC2)n1.CS(=O)(=O)O | – | 81% | 42 | 99 | – | 67% | – | – | – |
| C=CCNc1nc(NCC=C)nc(NCC(O)CN2CCC(NC3c4ccccc4CCc4ccccc43)CC2)n1 (stereo not drawn) | 12.9 | 77% | 2 | – | 10.4 | – | <25 | 13 | – |
| C=CCNc1nc(NCC=C)nc(N2CCC(N(CC=C)C(c3ccc(F)cc3)c3ccc(F)cc3)CC2)n1 | 33.9 | – | – | 627 | 22.1 | 49% | – | – | – |
| C=CCNc1nc(NCC=C)nc(NCCN2CCC(NCC3c4ccccc4CCc4ccccc43)CC2)n1 | 12.4 | 41% | 120 | <25 | 13.7 | – | <25 | 20.9 | – |
| C=CCNc1nc(NCC=C)nc(N2CCN(NC(=O)C3c4ccccc4CCc4ccccc43)CC2)n1 | 24.8 | 86% | 138 | 2174 | 9.5 | 67% | – | – | – |
| C=CCNc1nc(NCC=C)nc(N2CCC(NCC(c3ccccc3)c3ccccc3)CC2)n1 | 34.7 | 90% | 753 | 1540 | 31.3 | 77% | – | – | – |
| C=CCNc1nc(NCC=C)nc(N2CCC(N(CC)C(c3ccc(F)cc3)c3ccc(F)cc3)CC2)n1 | 44.7 | 75% | 1008 | 1838 | 42.7 | 53% | – | – | – |
| C=CCNc1nc(NCC=C)nc(NC2CCN(C(c3ccc(F)cc3)c3ccc(F)cc3)CC2)n1 | – | 38% | 1654 | <25 | – | – | 22 | – | 40% |
| C=CCNc1nc(NCC=C)nc(NCCN2CCC(NC3c4ccccc4CCc4ccccc43)CC2)n1 | 18.3 | 38% | 64 | <25 | 10.4 | – | <25 | 14.5 | – |
| C=CCNc1nc(NCC=C)nc(NN2CCN(C(c3ccc(F)cc3)c3ccc(F)cc3)CC2)n1 | 20.7 | 82% | 1932 | 5344 | 18.3 | 78% | – | – | – |
| C=CCNc1nc(NCC=C)nc(N2CCC(NCC(c3c(C)cccc3C)c3c(C)cccc3C)CC2)n1 | 35.5 | 100% | 93 | 374 | 28.9 | 84% | – | – | – |
| C=CCNc1nc(NCC=C)nc(N2CCC(NCC34CCC(c5ccccc53)c3ccccc34)CC2)n1 | 30.7 | 90% | 96 | 422 | 20.2 | 87% | <25 | 22.2 | – |
| C=CCNc1nc(NCC=C)nc(N2CCC(NCCC(c3ccccc3)c3ccccc3)CC2)n1 | 29.8 | 50% | 220 | <25 | 21.5 | – | – | – | – |
